In article PMC12552610 (Nature Communications, 2025):

Target: Aβ (AD brain homogenates) (Homo sapiens, UniProt P05067)
Assay: Competition of PiB against [3H]ACI-Aβ ref on AD brain homogenates
Type: binding
Procedure, shortened: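 Insoluble AD brain fraction prepared by high-salt, Triton X-100 and sucrose ultracentrifugation steps. Competitor serially diluted from 2000 nM to 0.14 nM against tritiated Aβ reference ligand at 15 nM. Run in 50 mM Tris pH 7.5, 0.9% NaCl, 0.1% BSA for 2 h at RT, in duplicate. Samples vacuum-filtered on GF/C, washed five times with ice-cold Tris, then scintillation-counted.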

Aβ (AD brain homogenates), sequence (P05067 672-713): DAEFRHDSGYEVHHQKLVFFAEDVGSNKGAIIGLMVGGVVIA

CNc1ccc(-c2nc3ccc(O)cc3s2)cc1 [Pittsburg compound B, 2-(4-(Methylamino)phenyl)benzo[d]thiazol-6-ol]
displacement of Aβ ref cmpd: can be displaced by it
